# Data from ChEMBL document CHEMBL1131235, “(R)-(+)-2-[[[3-(Morpholinomethyl)-2H-chromen-8-yl]oxy]methyl] morpholine methanesulfonate: a new selective rat 5-hydroxytryptamine1B receptor antagonist” (J Med Chem, 1998).
# How the values were obtained:
# [1] = target: 5-HT1B & 5-HT1D (Bos taurus); assay: Binding affinity against 5-hydroxytryptamine 1B receptor - 5-hydroxytryptamine 1D receptor using [3H]5-HT as the radioligand.
# [2] = target: Adrenergic receptor beta (Rattus norvegicus, UniProt P18090+P10608+P26255); assay: Binding affinity against Beta adrenergic receptor in rat cortex using [3H]dihydroalprenolol as the radioligand.
# In short: (§1)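 Binding by the Jackson et al. method. 5-HT1A used [3H]OH-DPAT on rat hippocampus. α1 used [3H]prazosin, α2 [3H]RX821002 and β [3H]dihydroalprenolol, all on rat cortex. D1 used [3H]SCH-23390 on rat striatum. D2 used [3H]raclopride on LtkhD2A cell membranes.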
# [3] = target: 5-hydroxytryptamine receptor 1B (Rattus norvegicus, UniProt P28564); assay: Binding affinity against 5-hydroxytryptamine 1B receptor in membranes of Rat cerebral cortex; type: tissue-based
# Chain of 5-hydroxytryptamine receptor 1B (P28564 whole entry): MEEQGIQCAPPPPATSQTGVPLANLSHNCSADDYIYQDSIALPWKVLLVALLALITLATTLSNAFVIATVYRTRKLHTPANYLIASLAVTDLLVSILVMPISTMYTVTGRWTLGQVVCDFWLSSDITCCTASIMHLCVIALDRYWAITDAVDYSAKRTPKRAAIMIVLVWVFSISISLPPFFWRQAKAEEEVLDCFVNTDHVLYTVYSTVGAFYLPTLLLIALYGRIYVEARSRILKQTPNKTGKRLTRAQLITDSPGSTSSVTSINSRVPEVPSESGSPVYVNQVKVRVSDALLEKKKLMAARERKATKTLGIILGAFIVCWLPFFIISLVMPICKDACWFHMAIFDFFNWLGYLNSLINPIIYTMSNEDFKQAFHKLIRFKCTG
# In short: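 Rat cerebral cortical membranes labelled with [125I]iodocyanopindolol in the presence of 60 μM isoproterenol to block β-adrenoceptor binding. Nonspecific binding was defined with 10 μM 5-HT.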
# [4] = target: D(1A) dopamine receptor (Rattus norvegicus, UniProt P18901); assay: Binding affinity against Dopamine receptor D1 in rat striatum using [3H]-SCH- 23390 as the radioligand.; type: tissue-based
# Chain of D(1A) dopamine receptor (P18901 whole entry): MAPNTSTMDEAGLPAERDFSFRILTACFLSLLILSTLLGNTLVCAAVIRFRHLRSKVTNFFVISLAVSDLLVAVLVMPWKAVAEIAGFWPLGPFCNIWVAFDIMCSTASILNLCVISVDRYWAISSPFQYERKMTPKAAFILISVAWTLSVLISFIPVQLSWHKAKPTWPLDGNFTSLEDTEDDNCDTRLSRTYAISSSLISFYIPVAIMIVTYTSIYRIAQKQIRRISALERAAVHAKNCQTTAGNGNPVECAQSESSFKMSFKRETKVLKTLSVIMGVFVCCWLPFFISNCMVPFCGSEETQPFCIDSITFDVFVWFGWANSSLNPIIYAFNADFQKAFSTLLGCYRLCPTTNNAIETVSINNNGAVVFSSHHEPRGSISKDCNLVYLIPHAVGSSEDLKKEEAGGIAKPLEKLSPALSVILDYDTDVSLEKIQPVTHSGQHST
# In short: as §1
# [5] = target: Sigma non-opioid intracellular receptor 1 (Rattus norvegicus, UniProt Q9R0C9); assay: Binding affinity against sigma receptor from rat whole brains using [3H]DTG as the radioligand.
# Chain of Sigma non-opioid intracellular receptor 1 (Q9R0C9 whole entry): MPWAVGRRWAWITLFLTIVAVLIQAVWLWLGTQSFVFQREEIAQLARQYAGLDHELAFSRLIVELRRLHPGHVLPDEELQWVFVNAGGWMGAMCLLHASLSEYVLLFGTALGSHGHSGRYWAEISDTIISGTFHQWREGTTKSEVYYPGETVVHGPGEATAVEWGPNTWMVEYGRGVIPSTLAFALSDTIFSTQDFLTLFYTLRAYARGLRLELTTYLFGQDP
# In short: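 Whole rat brain membranes labelled with [3H]DTG (N,N-di(o-tolyl)guanidine), following Ross.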
# [6] = target: T1, Adrenergic receptor alpha-1 (Rattus norvegicus, UniProt P15823+P23944+P43140); assay: Binding affinity against Alpha-1 adrenergic receptor in rat cortex using [3H]prazosin as the radioligand.; type: tissue-based, Brain
# T1 sequence (P15823 whole entry): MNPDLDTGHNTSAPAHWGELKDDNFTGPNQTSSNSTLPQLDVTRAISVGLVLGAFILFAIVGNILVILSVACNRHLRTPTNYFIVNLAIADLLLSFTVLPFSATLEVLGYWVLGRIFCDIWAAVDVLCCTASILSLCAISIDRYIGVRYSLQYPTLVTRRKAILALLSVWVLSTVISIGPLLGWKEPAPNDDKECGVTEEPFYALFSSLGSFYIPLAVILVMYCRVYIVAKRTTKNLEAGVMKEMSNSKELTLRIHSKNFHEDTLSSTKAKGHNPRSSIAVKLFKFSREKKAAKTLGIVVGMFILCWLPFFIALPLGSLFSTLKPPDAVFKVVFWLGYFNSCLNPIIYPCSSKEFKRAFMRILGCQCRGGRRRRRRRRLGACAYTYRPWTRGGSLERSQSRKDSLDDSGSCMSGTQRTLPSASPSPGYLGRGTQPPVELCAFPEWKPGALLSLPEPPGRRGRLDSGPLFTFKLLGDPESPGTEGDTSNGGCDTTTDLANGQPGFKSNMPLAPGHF
# T1 sequence (P23944 whole entry): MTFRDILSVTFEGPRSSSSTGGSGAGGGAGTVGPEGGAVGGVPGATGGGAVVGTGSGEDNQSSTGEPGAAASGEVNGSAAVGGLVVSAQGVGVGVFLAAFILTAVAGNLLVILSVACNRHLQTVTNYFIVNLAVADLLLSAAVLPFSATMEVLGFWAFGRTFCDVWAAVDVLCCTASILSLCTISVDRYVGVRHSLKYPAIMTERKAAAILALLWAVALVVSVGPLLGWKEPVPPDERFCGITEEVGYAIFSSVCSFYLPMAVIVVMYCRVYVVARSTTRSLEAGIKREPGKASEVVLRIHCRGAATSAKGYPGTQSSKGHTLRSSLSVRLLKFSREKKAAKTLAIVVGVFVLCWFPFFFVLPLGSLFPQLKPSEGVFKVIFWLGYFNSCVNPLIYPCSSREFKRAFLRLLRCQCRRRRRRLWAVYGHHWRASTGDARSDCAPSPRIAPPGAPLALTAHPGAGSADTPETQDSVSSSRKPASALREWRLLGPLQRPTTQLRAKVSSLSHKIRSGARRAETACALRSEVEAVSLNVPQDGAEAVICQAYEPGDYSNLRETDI
# T1 sequence (P43140 whole entry): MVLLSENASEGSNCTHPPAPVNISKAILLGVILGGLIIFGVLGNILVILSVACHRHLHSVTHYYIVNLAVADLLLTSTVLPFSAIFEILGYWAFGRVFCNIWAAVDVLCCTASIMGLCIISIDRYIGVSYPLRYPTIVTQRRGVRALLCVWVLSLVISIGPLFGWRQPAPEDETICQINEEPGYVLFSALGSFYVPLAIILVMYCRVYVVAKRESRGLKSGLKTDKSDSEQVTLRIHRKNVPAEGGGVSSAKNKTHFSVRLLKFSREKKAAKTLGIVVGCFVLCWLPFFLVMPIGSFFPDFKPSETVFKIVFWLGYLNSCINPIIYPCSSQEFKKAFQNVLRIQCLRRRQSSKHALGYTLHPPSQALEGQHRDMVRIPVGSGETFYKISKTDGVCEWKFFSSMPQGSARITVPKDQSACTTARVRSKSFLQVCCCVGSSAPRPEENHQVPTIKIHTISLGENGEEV
# In short: as §1
# [7] = target: T2, 5-hydroxytryptamine receptor 2C (Rattus norvegicus, UniProt P08909); assay: Binding affinity against 5-hydroxytryptamine 2C receptor from rat cortex using [3H]mesulergine as the radioligand.; type: tissue-based
# T2 sequence (P08909 whole entry): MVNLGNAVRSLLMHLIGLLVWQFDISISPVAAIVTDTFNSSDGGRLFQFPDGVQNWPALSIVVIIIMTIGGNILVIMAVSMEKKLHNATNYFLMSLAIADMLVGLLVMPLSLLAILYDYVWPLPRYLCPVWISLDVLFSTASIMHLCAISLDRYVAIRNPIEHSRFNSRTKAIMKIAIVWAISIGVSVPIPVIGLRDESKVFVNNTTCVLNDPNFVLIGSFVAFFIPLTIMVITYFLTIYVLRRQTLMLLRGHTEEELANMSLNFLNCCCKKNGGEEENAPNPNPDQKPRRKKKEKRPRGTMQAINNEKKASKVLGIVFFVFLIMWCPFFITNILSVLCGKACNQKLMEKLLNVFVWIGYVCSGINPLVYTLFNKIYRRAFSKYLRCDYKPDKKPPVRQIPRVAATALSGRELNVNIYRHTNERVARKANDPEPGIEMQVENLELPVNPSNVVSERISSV
# In short: (§2)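 Binding by the Johansson et al. method. 5-HT2A used [3H]ketanserin and 5-HT2C used [3H]mesulergine, both on rat cortex. 5-HT6 and 5-HT7 used [3H]-5-HT on CHO cell membranes expressing the rat receptors.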
# [8] = target: 5-hydroxytryptamine receptor 2A (Rattus norvegicus, UniProt P14842); assay: Binding affinity against 5-hydroxytryptamine 2A receptor from rat cortex using [3H]ketanserin as the radioligand.
# Chain of 5-hydroxytryptamine receptor 2A (P14842 whole entry): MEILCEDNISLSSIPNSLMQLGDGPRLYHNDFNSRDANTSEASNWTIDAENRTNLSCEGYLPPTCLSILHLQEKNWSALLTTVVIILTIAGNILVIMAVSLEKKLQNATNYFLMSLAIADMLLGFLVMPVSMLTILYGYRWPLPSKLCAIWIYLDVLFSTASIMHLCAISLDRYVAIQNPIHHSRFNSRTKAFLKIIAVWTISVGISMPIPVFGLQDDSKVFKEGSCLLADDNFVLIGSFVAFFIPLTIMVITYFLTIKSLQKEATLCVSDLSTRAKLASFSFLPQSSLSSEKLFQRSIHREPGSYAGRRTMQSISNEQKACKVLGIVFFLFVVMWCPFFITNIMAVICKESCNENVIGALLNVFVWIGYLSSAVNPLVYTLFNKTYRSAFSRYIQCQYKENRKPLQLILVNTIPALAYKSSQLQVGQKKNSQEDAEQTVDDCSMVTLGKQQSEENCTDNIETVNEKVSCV
# In short: as §2
# [9] = target: D(2) dopamine receptor (Homo sapiens, UniProt P14416); assay: Binding affinity against Dopamine receptor D2 from cell LtkhD2A membranes using [3H]raclopride as the radioligand.
# Chain of D(2) dopamine receptor (P14416 whole entry): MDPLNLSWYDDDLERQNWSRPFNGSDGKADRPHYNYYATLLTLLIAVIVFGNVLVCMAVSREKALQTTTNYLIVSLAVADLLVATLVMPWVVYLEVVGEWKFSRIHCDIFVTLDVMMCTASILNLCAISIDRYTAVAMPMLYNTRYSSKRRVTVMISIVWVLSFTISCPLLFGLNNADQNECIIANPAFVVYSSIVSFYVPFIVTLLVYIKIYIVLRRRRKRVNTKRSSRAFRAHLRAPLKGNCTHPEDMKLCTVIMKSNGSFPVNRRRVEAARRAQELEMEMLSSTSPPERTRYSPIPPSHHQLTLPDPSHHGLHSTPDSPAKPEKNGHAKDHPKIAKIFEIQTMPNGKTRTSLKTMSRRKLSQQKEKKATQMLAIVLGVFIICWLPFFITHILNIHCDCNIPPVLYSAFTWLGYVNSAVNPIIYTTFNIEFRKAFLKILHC
# In short: as §1
Ki [1],Ki [2],Ki [3],Ki [4],Ki [5],Ki [6],Ki [7],Ki [8],Ki [9],Compound
> 10 µM,10 µM,0.275 µM,> 10 µM,> 10 µM,> 10 µM,> 10 µM,> 10 µM,> 10 µM,C1=C(CN2CCOCC2)COc2c1cccc2OC[C@@H]1CNCCO1.Cl
0.63 µM,> 10 µM,0.047 µM,> 10 µM,> 10 µM,> 10 µM,> 10 µM,> 10 µM,> 10 µM,C1=C(CN2CCOCC2)COc2c1cccc2OC[C@H]1CNCCO1.CS(=O)(=O)O
